# Source: PubChem
# TNF necrop inh: inhibitors of TNF-alpha induced necroptosis in Jurkat FADD-/- cells; activation (protection from cell death), % at 10 µM; Jurkat FADD-/- TNF necroptosis rescue, ATP luminescence, 24 h; 0 = TNF only, 100 = no-TNF cells; 220,000 tested, 0.068% active; AID 463075;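 active = activation, meaning protection from cell death, of at least 50% relative to plate controls; inactive = activation below 50%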;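 note: necroptosis triggered by 40 ng/mL TNF-alpha added together with compound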
# L929 necroptosis: L929 zVAD cell death inhibition | L929 zVAD necroptosis rescue, ATP luminescence, 24 h; with zVAD 60 µM | viability rescue, % at 10 µM | 220,000 tested, 0.38% active | AID 1377;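 active = activation, scaled between plate controls, above about 75%, limit read from the data; inactive = activation under that limit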;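 note: 0% = zVAD with DMSO and 100% = DMSO alone without zVAD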
# Autophagy HCS: autophagy modulation, high-content screen. MEF GFP-LC3 puncta imaging; test concentration mostly 10 µM. calls only at 10 µM (by protocol). 190,000 tested, 0.98% active. AID 463193;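 active = percentage of spot-positive cells more than 3 SD above its plate mean, without a fluorescence outlier flag or 80% toxicity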;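 note: spot-positive cell cutoff set from DMSO-treated cells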
# Mdm2 ligase inh: inhibitors of human Mdm2 E3 ubiquitin ligase; signal enhancement, % at 5 µM; cell-based MDM2 ubiquitination luciferase reporter, 2 h; 0 = plate control, 100 = twice control, blank-subtracted; 210,000 tested, 0.11% active;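 active = signal enhancement of 30% or more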;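 note: luminescence tracks abundance of the self-degrading MDM2-luciferase fusion protein; higher signal means inhibition of MDM2 E3 ligase activity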
# Target sequence (Q00987 whole entry, looked up, the tested form may be a part): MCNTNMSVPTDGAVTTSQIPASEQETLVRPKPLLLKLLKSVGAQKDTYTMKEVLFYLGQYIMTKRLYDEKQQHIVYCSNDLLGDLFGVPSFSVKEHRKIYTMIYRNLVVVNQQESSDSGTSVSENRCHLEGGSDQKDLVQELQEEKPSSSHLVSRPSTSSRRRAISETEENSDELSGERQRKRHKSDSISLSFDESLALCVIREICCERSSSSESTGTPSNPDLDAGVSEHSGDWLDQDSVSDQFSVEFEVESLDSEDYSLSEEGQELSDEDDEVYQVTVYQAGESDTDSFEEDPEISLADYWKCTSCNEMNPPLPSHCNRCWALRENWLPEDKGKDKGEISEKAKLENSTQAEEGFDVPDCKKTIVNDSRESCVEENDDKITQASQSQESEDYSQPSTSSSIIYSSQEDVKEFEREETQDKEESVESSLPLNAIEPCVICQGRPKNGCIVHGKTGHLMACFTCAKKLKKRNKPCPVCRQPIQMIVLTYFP
#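 Assay system: mammalian cells stably expressing self-ubiquitinating, self-degrading MDM2 E3–luciferase fusion. Quantity: 2000 cells in each well. Medium: DMEM culture medium. Compound dosing: single-point 5 µM. Timing: cell settling 4 h, compound treatment 2 h, both 37 °C. Technique: luciferase luminescence. Read-out basis: percent signal gain over controls, blank-subtracted. Benchmarks: plate controls and plate blanks.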
# Dynein cargo inh: dynein cargo transport inhibition; 3617.4 mouse cells, GR-EGFP nuclear translocation imaging; test concentration mostly 20 µM; stimulated with dexamethasone, 1 µM; stronger effect = lower value; z-score, hits read low; 220,000 tested, 0.47% active;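 active = plate z-score of nuclear minus cytoplasmic receptor signal below a set negative limit, without overly bright fluorescence or cell loss, cut at about -3.5 in these data, passing the limit was not always enough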;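 note: z-score of nuclear minus cytoplasmic ring GR-EGFP intensity difference per well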
#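 Also added: dexamethasone, 1.0 µM final. Medium: tet-free, stripped-serum medium. Detection: fixed, Hoechst-stained cells imaged at 10x for EGFP. Read-out: nuclear-to-cytoplasmic GR-EGFP distribution per well. Times: induction 48 h, compound 1 h, agonist 30 min.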
# Hck Nef HTS: human Hck-Nef kinase inhibition; Recombinant Hck-YEEI plus Nef, Z-Lyte FRET kinase assay; inhibition, % at 20 µM; 220,000 tested, 0.68% active; AID 463187;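 active = Hck-Nef kinase inhibition above about 50%, limit read from the data; inactive = inhibition below that limit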;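 note: 0% = DMSO with Hck plus Nef and 100% = Hck alone without Nef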
# Hck-Nef confirm: confirmation of Hck-Nef kinase inhibitors | AID 463188 | Recombinant Hck-YEEI:Nef, Z-Lyte FRET kinase assay | shares compounds with Hck Nef HTS | 1,300 tested, 28% active | calls only at 10 µM;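 active = average inhibition of at least 50%, with Z-scores no higher than 3 in both the phospho-tyrosine peptide and fluorescence counterscreens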
# Active calls of the source: *; i = inactive; / = no result given; + = active, no number. Most compounds without a hit are left out; they make up all but 2.4% or so of the library.
SMILES,TNF necrop inh,L929 necroptosis,Autophagy HCS,Mdm2 ligase inh,Dynein cargo inh,Hck Nef HTS,Hck-Nef confirm
Cc1cc(C)c2cc(CN(CCN3CCCC3)C(=O)Nc3ccc(F)cc3)c(=O)[nH]c2c1,0,0,i,0,0.081,-1,/
COc1ccc(CCn2c(C)c(C(C)=O)c3cc(OC(=O)c4ccco4)ccc32)cc1OC,-1,0,i,-16,-1.1,-1,/
COC(=O)C1=CN(CCOC23CC4CC(CC(C4)C2)C3)C=C(C(=O)OC)C1c1ccsc1,3,1,i,-8,-0.51,70*,i
Cc1ccc(-c2nc3c(c(=O)[nH]c(=O)n3Cc3ccccc3)n2C)s1,-1,1,/,-9,-0.013,58*,i
N=C1/C(=C\c2ccc(-c3cccc(C(=O)O)c3)o2)C(=O)N=C2SC=C(c3ccccc3)N12,-2,1,/,-10,1.4,64*,+
CCOc1ccc(CCNC(=O)Cn2cccc2C(=O)c2ccccc2C)cc1OCC,3,0,i,-7,0.44,1,/
COc1cc(CNC23CC4CC(CC(C4)C2)C3)ccc1OCc1ccccc1,-2,6,i,-22,0.0015,-1,/
O=c1c(C(c2ccccc2)c2c(O)sc3ccccc3c2=O)c(O)sc2ccccc12,0,1,i,-15,-0.41,68*,+
Cc1cc(C)nc(N2CCCC(C(=O)NCc3ccccc3F)C2)n1 (configuration not stated),1,1,i,-6,-0.2,18,/
O=C(COC(=O)c1cccc(C(=O)OCC(=O)NC2CC2)n1)NC1CC1,0,2,i,1,-0.95,-21,/
Cc1ccc(C2=NN(C(=O)CSc3nc4ncc(Cl)cc4[nH]3)C(c3ccco3)C2)cc1 (configuration not stated),-3,0,i,-6,-0.16,77*,i
CC(=O)Nc1c(S(=O)(=O)c2ccccc2)c2nc3ccccc3nc2n1Cc1ccccc1,-3,0,i,-5,0.24,6,/
CNc1nc(-c2cccs2)cc(C(F)(F)F)c1C#N,4,0,/,-11,-0.16,104*,i
CCN(CC)c1ccc(-c2nn3c(-c4n[nH]c5c4CCC5)nnc3s2)cc1,-11,0,i,-11,0.51,61*,i
CC(=O)C1C(=O)c2c(cccc2[N+](=O)[O-])C1=Nc1cccc(Cl)c1 (configuration not stated),1,2,/,-8,0.54,13,/
COc1ccc(C(=O)OCC(=O)NC(=O)NC2CCCC2)c(OC)c1,0,12,i,-4,0.19,6,/
COC(=O)c1ccc(C#Cc2ccccc2)o1,1,-1,/,-10,-0.38,-3,/
CC1CCC2C(=O)N(c3ccc(S(=O)(=O)c4ccccc4)cc3)C(=O)C2C1 (configuration not stated),1,1,i,3,-0.6,-1,/
COc1cc(CCc2ccc3c(c2)OCO3)oc(=O)c1,-1,1,/,-36,0.0075,12,/
COc1ccc(/C=C2\SC(=N)N(c3ccc(F)cc3)C2=O)cc1OC,-1,59,i,-5,2.6,63*,+
O=c1[nH][nH]c2c(N=Cc3ccccc3O)ccc(F)c12,-13,-1,/,-9,0.42,60*,i
COc1cc(NC(=O)c2cccs2)c(C(=O)OCC(=O)NC(=O)NCc2ccccc2)cc1OC,-3,0,i,-11,0.14,68*,i
Cc1ccc(NS(=O)(=O)c2ccc(C(=O)N3CCN(c4ccccn4)CC3)cc2)cc1,-3,1,i,-85,0.37,80*,i
CN1CCN(CC(=O)N2N=C(c3cccs3)CC2c2ccco2)CC1 (configuration not stated),0,-1,i,6,-0.44,2,/
COc1ccc(-c2cc(C3CC3)nc(SCC(=O)c3cccs3)c2C#N)cc1,-1,0,+,-18,0.25,-5,/
SMILES,TNF necrop inh,L929 necroptosis,Autophagy HCS,Mdm2 ligase inh,Dynein cargo inh,Hck Nef HTS,Hck-Nef confirm
O=C(Nc1nccs1)c1ccc(Cl)s1,25,96*,i,-6,1.8,-1,/
COc1ccc(C(=O)N/C(=C\c2ccc3c(c2)OCO3)C(=O)Nc2ccc(C(=O)O)cc2)cc1,1,4,i,-2,0.097,54*,i
Cn1c(N/N=C2\CCCc3ccccc32)nc2c1c(=O)n(Cc1ccc(F)cc1)c(=O)n2C,-7,6,i,-11,-0.34,56*,i
COc1ccc(C(=O)Nc2cccc(/C=C/c3nc4ccccc4c(=O)[nH]3)c2)cc1,-10,1,/,/,-0.61,56*,i
CNc1ccc(Br)cc(C(=O)/C=C/c2cccc(Cl)c2Cl)c1=O,-8,1,i,3,-4.1,51*,i
CC(C)C(=O)Nc1ccc(S(=O)(=O)Nc2ccccn2)cc1,0,0,i,-1,-0.36,18,/
COc1ccc(Cn2c(SC)nc3ccccc32)cc1[N+](=O)[O-],-3,0,i,-4,0.29,3,/
COc1ccccc1C(=O)Oc1cc(N)n(S(=O)(=O)c2ccccc2)n1,1,1,i,-5,1.2,107*,i
Cc1cc(NS(=O)(=O)c2ccc(NC(=O)c3ccco3)cc2)nc(C)n1,0,0,i,-14,0.21,1,/
C/C(=N\NC(=S)Nc1cc(S(=O)(=O)N2CCOCC2)ccc1Cl)c1ccc(N2CCOCC2)cc1,2,1,/,-10,1.5,4,/
Fc1cccc(Cl)c1CSc1nnc(CN2CCOCC2)n1-c1ccccc1,0,-1,i,-13,-0.63,96*,i
COc1ccccc1CN(C(=O)c1ccco1)C(C(=O)NC1CCCC1)c1ccncc1 (configuration not stated),-2,0,i,-1,-0.43,1,/
COC(=O)c1sc(N)c(C(=O)OC)c1COC(=O)[C@@H](NS(=O)(=O)c1cccc(Cl)c1)C(C)C,1,1,i,8,-0.43,79*,+
Cc1ccc(-c2cc(C(=O)Nc3sc4c(c3C(=O)NCc3ccco3)CCC4)[nH]n2)c(O)c1,3,2,i,-6,-0.35,3,/
COc1cc2c(cc1N/C=C(\C#N)c1nc(-c3ccccc3)cs1)oc1ccccc12,-13,-2,+,-7,0.053,-37,/
COC(=O)c1c(NC(=O)/C=C/C(=O)O)sc(Cc2ccccc2)c1C,2,0,i,4,-0.79,4,/
